Converted amounts (≈) assume the structure as drawn.
Legend:
[1] = molecular target: T1, UDP-N-acetylenolpyruvoylglucosamine reductase (Staphylococcus aureus, UniProt P61431); assay: Inhibitory concentration against MurB enzyme in Staphylococcus aureus
T1 sequence (P61431 whole entry): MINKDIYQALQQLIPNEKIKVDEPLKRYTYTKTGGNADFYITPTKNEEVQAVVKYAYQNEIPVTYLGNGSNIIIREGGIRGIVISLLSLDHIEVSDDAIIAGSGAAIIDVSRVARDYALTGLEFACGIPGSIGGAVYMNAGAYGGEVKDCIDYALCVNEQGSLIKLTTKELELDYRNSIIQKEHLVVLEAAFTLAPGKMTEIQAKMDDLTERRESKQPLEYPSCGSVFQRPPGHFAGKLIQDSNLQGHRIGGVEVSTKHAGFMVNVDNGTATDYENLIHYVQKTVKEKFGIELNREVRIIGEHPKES
How it was run: (§1)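 Enzyme (20 nM) preincubated 20 min with inhibitor, then substrates added to final 50 µM EP-UNAG and 100 µM NADPH. Activity followed spectrophotometrically. At least six inhibitor concentrations between 1.5 and 50 µM per compound. IC50 from sigmoid Hill curve fit (0–100).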

[2] = molecular target: UDP-N-acetylglucosamine 1-carboxyvinyltransferase (Escherichia coli K-12, UniProt P0A749); assay: Inhibitory concentration against MurA enzyme in Escherichia coli
How it was run: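 Enzyme preincubated with inhibitor 10 min at 37 °C before substrates were added. Reaction ran 30 min at 37 °C and was stopped with malachite green reagent (0.03% malachite green, 1.4% ammonium molybdate, 1.3 N HCl) for phosphate read-out.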

Staphylococcus aureus [3] = assay: Minimum inhibitory concentration against cell wall biosynthesis of methicillin susceptible Staphylococcus aureus GC 4543; format: functional
How it was run: (§2)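 Broth microdilution per NCCLS M7-A3 in Mueller–Hinton broth, aerobic. Agents tested as 2-fold serial dilutions, with a final inoculum of 1–5 × 10^5 CFU/mL. Plates incubated 18–22 h at 35 °C in ambient air. MIC read as the endpoint.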

Enterococcus faecalis [4] = assay: Minimum inhibitory concentration against cell wall biosynthesis of vancomycin susceptible (ATCC) Enterococcus faecalis GC 4555; format: functional
How it was run: (§3)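 Broth microdilution per NCCLS M7-A3. Mueller–Hinton broth for staphylococci and enterococci, 2-fold serial dilutions of agent. Final inoculum 1–5 × 10^5 CFU/mL.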

[5] = molecular target: T2, UDP-N-acetylenolpyruvoylglucosamine reductase (Escherichia coli K-12, UniProt P08373); assay: Inhibitory concentration against MurB enzyme in Escherichia coli; how it was run: as §1
T2 sequence (P08373 whole entry): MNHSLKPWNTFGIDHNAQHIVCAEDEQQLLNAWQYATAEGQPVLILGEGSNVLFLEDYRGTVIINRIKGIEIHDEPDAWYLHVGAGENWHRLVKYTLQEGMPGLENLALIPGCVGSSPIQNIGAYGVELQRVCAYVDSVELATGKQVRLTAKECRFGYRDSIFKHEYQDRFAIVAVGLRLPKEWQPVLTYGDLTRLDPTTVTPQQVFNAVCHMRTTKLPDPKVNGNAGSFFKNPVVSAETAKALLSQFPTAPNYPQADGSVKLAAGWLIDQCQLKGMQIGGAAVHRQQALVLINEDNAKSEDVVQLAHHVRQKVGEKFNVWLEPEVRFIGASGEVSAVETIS

Escherichia coli [6] = assay: Minimum inhibitory concentration against cell wall biosynthesis of Escherichia coli GC 4560; format: functional
Escherichia coli [7] = assay: Minimum inhibitory concentration against cell wall biosynthesis of Escherichia coli GC 4559; format: functional; how it was run: as §3
Streptococcus pneumoniae [8] = assay: Minimum inhibitory concentration against cell wall biosynthesis of penicillin resistant Streptococcus pneumoniae GC 1894 (PRSP); format: functional
How it was run: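 Broth microdilution per NCCLS M7-A3, using Mueller–Hinton broth supplemented with 5% sheep blood. Agents tested as 2-fold serial dilutions, with a final inoculum of 1–5 × 10^5 CFU/mL.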

Enterococcus faecalis [9] = assay: Minimum inhibitory concentration against cell wall biosynthesis of vancomycin resistant Enterococcus faecalis GC 2242 (VRE); format: functional; how it was run: as §2
[10] = Minimum inhibitory concentration against cell wall biosynthesis of methicillin-susceptible Coagulase negative staphylococcus GC 646 (MSCNS); format: functional; how it was run: as §3
Streptococcus pneumoniae [11] = assay: Minimum inhibitory concentration against cell wall biosynthesis of penicillin resistant Streptococcus pneumoniae GC 1894 (PRSP) in the presence of 4% bovine serum albumin; format: functional
Staphylococcus aureus [12] = assay: Minimum inhibitory concentration against cell wall biosynthesis of methicillin resistant Staphylococcus aureus GC 1131; format: functional; how it was run: as §2

UDP-N-acetylglucosamine 1-carboxyvinyltransferase, sequence (P0A749 whole entry): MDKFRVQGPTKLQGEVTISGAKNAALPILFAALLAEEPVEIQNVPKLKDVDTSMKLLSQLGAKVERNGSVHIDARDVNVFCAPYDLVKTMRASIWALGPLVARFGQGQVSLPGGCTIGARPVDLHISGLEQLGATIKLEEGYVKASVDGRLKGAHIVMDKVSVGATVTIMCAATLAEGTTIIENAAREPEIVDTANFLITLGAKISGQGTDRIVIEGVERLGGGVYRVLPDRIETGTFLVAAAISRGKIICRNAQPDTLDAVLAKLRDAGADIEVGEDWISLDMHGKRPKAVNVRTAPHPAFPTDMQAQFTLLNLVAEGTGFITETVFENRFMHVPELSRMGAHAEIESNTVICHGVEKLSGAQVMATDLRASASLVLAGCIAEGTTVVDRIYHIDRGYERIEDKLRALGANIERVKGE

| SMILES | IC50 [1] | IC50 [2] | MIC (Staphylococcus aureus [3]) | MIC (Enterococcus faecalis [4]) | IC50 [5] | MIC (Escherichia coli [6]) | MIC (Escherichia coli [7]) | MIC (Streptococcus pneumoniae [8]) | MIC (Enterococcus faecalis [9]) | MIC [10] | MIC (Streptococcus pneumoniae [11]) | MIC (Staphylococcus aureus [12]) |
| --- | --- | --- | --- | --- | --- | --- | --- | --- | --- | --- | --- | --- |
| CC1(CCCCCCc2ccccc2)C(=O)N(c2ccc(Cl)cc2)N(c2ccc(Cl)cc2)C1=O | > 50 µM | > 50 µM | > 200 µM | 200 µM (≈ 99.1 µg/mL) | > 50 µM | 200 µM (≈ 99.1 µg/mL) | > 200 µM | 0.78 µM (≈ 0.386 µg/mL) | 100 µM (≈ 49.5 µg/mL) | > 200 µM | > 200 µM |  |
| CCC(CC)CC1C(=O)N(c2ccc(Cl)cc2)N(c2ccc(Cl)cc2)C1=O |  | > 50 µM | 100 µM (≈ 40.5 µg/mL) | 200 µM (≈ 81.1 µg/mL) | 50 µM | 200 µM (≈ 81.1 µg/mL) | > 200 µM | 25 µM (≈ 10.1 µg/mL) | 100 µM (≈ 40.5 µg/mL) | 200 µM (≈ 81.1 µg/mL) | > 200 µM | 100 µM (≈ 40.5 µg/mL) |
| CC1(CCOCc2ccccc2)C(=O)N(c2ccc(Cl)cc2)N(c2ccc(Cl)cc2)C1=O |  | > 50 µM | > 200 µM | > 200 µM | 20 µM | > 200 µM | > 200 µM | 100 µM (≈ 46.9 µg/mL) |  | > 200 µM | > 200 µM | 200 µM (≈ 93.9 µg/mL) |
| O=C1C(Cc2cc(C(F)(F)F)cc(C(F)(F)F)c2)C(=O)N(c2ccc(Cl)cc2)N1c1ccc(Cl)cc1 |  | > 50 µM | 25 µM (≈ 13.7 µg/mL) | 50 µM (≈ 27.4 µg/mL) | 12 µM | > 200 µM | 50 µM (≈ 27.4 µg/mL) | 6.25 µM (≈ 3.42 µg/mL) | 25 µM (≈ 13.7 µg/mL) | 50 µM (≈ 27.4 µg/mL) | > 200 µM | 25 µM (≈ 13.7 µg/mL) |
| O=C1C(Cc2ccccc2Cl)C(=O)N(c2ccc(Cl)cc2)N1c1ccc(Cl)cc1 | > 50 µM | > 50 µM | > 200 µM | > 200 µM | > 50 µM | > 200 µM | > 200 µM | 12.5 µM (≈ 5.57 µg/mL) |  | > 200 µM | > 200 µM |  |
| CCN(CC)CCC1C(=O)N(c2ccc(Cl)cc2)N(c2ccc(Cl)cc2)C1=O |  | > 50 µM | > 200 µM | 200 µM (≈ 84.1 µg/mL) | > 50 µM | > 200 µM | > 200 µM | 100 µM (≈ 42 µg/mL) | 200 µM (≈ 84.1 µg/mL) | 200 µM (≈ 84.1 µg/mL) | > 200 µM | 100 µM (≈ 42 µg/mL) |
| O=C1C(CCc2ccccc2)C(=O)N(c2ccc(Cl)cc2)N1c1ccc(Cl)cc1 |  | > 50 µM | 200 µM (≈ 85.1 µg/mL) | > 200 µM | 35 µM | 200 µM (≈ 85.1 µg/mL) | > 200 µM | 50 µM (≈ 21.3 µg/mL) | 200 µM (≈ 85.1 µg/mL) | 200 µM (≈ 85.1 µg/mL) | > 200 µM | 200 µM (≈ 85.1 µg/mL) |
| O=C1C(Cc2cccc(C(F)(F)F)c2)C(=O)N(c2ccc(Cl)cc2)N1c1ccc(Cl)cc1 |  | > 50 µM | > 200 µM | > 200 µM | 18 µM | > 200 µM | > 200 µM | 50 µM (≈ 24 µg/mL) |  | > 200 µM | > 200 µM |  |
| CC1(CC(=O)c2ccc(F)cc2F)C(=O)N(c2ccc(Cl)cc2)N(c2ccc(Cl)cc2)C1=O | > 50 µM | > 50 µM | > 200 µM | 200 µM (≈ 97.9 µg/mL) | 49 µM | > 200 µM | > 200 µM | > 200 µM | 100 µM (≈ 48.9 µg/mL) | > 200 µM | > 200 µM |  |
| O=C1C(Cc2ccccc2)C(=O)N(c2ccc(Cl)cc2)N1c1ccc(Cl)cc1 |  | > 50 µM | 200 µM (≈ 82.3 µg/mL) | > 200 µM | > 50 µM | > 200 µM | > 200 µM | 200 µM (≈ 82.3 µg/mL) |  | > 200 µM | > 200 µM | 200 µM (≈ 82.3 µg/mL) |
| Cc1c(OCC(=O)c2ccc(F)cc2F)n(-c2ccc(Cl)cc2)n(-c2ccc(Cl)cc2)c1=O | > 50 µM | > 50 µM |  | > 200 µM | > 50 µM | > 200 µM | > 200 µM |  |  | > 200 µM |  |  |
| O=C1C(CCCc2ccccc2)C(=O)N(c2ccc(Cl)cc2)N1c1ccc(Cl)cc1 |  | 44.3 µM | 200 µM (≈ 87.9 µg/mL) | > 200 µM | 10 µM | 200 µM (≈ 87.9 µg/mL) | > 200 µM | 25 µM (≈ 11 µg/mL) | 200 µM (≈ 87.9 µg/mL) | > 200 µM | > 200 µM | 200 µM (≈ 87.9 µg/mL) |
| COc1cccc(CC2C(=O)N(c3ccc(Cl)cc3)N(c3ccc(Cl)cc3)C2=O)c1 |  | > 50 µM | > 200 µM | > 200 µM | 50 µM | > 200 µM | > 200 µM | 200 µM (≈ 88.3 µg/mL) |  | 200 µM (≈ 88.3 µg/mL) | > 200 µM |  |
| O=C1C(CCSCc2ccccc2)C(=O)N(c2ccc(Cl)cc2)N1c1ccc(Cl)cc1 | 5.1 µM | 9.8 µM | 25 µM (≈ 11.8 µg/mL) | 100 µM (≈ 47.1 µg/mL) | 5.2 µM | 200 µM (≈ 94.3 µg/mL) | > 200 µM | 6.25 µM (≈ 2.95 µg/mL) | 50 µM (≈ 23.6 µg/mL) | 50 µM (≈ 23.6 µg/mL) | > 200 µM |  |
| CCCCCCCC1C(=O)N(c2ccc(Cl)cc2)N(c2ccc(Cl)cc2)C1=O |  | > 50 µM | 100 µM (≈ 41.9 µg/mL) | 200 µM (≈ 83.9 µg/mL) | 42 µM | > 200 µM | > 200 µM | 6.25 µM (≈ 2.62 µg/mL) | 100 µM (≈ 41.9 µg/mL) | 200 µM (≈ 83.9 µg/mL) | > 200 µM | 100 µM (≈ 41.9 µg/mL) |

Reference: ChEMBL document CHEMBL1145247, “4-Alkyl and 4,4'-dialkyl 1,2-bis(4-chlorophenyl)pyrazolidine-3,5-dione derivatives as new inhibitors of bacterial cell wall biosynthesis” (Bioorg Med Chem Lett, 2005)
